ChEMBL document CHEMBL1153345, “Novel tricyclic inhibitors of IkappaB kinase” (J Med Chem, 2009)

Experiments:
[1] = molecular target: T1, Inhibitor of nuclear factor kappa-B kinase subunit alpha (Homo sapiens, UniProt O15111); test: Inhibition of IKK1-mediated phosphorylation of GST-IkappaBalpha fusion protein afterr 60 mins by fluorescence polarization assay
T1 sequence (O15111 whole entry): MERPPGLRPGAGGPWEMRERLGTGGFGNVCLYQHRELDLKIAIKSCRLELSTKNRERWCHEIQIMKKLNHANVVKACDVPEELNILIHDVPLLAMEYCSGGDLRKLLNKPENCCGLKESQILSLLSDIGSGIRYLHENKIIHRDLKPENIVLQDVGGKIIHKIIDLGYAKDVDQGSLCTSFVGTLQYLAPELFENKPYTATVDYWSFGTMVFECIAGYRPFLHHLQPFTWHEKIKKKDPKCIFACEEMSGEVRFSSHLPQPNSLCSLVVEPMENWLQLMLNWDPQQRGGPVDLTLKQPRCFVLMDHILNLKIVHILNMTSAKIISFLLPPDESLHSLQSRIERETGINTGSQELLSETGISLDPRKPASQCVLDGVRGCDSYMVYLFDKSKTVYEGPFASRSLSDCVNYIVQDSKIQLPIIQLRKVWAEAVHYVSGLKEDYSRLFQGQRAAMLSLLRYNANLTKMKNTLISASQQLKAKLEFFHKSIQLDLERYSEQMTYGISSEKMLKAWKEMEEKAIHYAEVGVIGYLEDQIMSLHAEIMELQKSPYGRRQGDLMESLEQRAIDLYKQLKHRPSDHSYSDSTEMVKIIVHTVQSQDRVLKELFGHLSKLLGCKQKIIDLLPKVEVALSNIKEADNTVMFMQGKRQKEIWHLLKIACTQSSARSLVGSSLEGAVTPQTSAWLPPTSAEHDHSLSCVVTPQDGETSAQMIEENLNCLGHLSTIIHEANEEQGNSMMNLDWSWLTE
Summary of the method: (§1)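 GST-IκBα (50 µg/mL) with 20 µM ATP in 25 mM Tris-HCl pH 7.5, 7.5 mM MgCl2, 1 mM DTT, 5% glycerol, BSA; reaction started by adding IKK enzyme (IKK-2 typically 3 µg/mL final) at room temperature. Stopped after 60 min with 33 mM EDTA. Phospho-IκBα quantified by fluorescence polarization, competing with a fluorescein-labelled phosphopeptide for anti-phospho-IκBα antibody.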

[2] = molecular target: T2, Inhibitor of nuclear factor kappa-B kinase subunit beta (Homo sapiens, UniProt O14920); test: Inhibition of IKK2-mediated phosphorylation of GST-IkappaBalpha fusion protein afterr 60 mins by fluorescence polarization assay; summary of the method: as §1
T2 sequence (O14920 whole entry): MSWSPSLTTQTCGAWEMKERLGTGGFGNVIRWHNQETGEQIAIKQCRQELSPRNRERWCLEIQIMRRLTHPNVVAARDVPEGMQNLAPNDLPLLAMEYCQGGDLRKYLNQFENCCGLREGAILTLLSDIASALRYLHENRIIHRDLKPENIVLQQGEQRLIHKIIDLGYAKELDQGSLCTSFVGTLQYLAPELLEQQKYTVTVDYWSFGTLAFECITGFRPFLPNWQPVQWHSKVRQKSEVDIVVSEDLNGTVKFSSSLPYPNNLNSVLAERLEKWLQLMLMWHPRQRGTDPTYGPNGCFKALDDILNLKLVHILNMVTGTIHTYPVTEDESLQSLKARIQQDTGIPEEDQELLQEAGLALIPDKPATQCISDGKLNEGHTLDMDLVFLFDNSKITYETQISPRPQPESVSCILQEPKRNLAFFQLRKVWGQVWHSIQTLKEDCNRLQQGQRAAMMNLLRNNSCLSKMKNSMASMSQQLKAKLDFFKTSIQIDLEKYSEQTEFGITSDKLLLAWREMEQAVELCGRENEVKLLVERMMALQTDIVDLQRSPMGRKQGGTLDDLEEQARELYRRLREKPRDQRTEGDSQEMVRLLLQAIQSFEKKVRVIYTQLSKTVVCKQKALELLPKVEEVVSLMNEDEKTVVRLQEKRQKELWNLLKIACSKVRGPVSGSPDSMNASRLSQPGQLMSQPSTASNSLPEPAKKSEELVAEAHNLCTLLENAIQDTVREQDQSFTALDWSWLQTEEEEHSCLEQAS

Liver microsomes [3] = test: Metabolic stability in rat liver microsomes assessed as clearance at 3 uM after 1 hr; type: ADME, Microsome
Summary of the method: (§2)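 Liver microsomes (mouse, human or rat) at 1 mg/mL protein with 3 µM compound in 65 mM phosphate buffer pH 7.4 and 1 mM NADPH, 37 °C, 1 h. Samples taken at 0 and 15 min and quenched with acetonitrile. Metabolic rate calculated from parent disappearance between 0 and 15 min.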

Liver microsomes [4] = test: Metabolic stability in human liver microsomes assessed as clearance at 3 uM after 1 hr; type: ADME, Microsome; summary of the method: as §2
[5] = Metabolic stability in mouse liver microsomes assessed as clearance at 3 uM after 1 hr; type: ADME, Microsome; summary of the method: as §2
[6] = Cmax in rat at 2 mg/kg, iv; type: ADME, organism-based; parameters: dose 2 mg/kg, route intravenous; details: in vivo
Summary of the method: (§3)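 Some compounds were dosed as a cassette of five compounds at 2 mg/kg each, after prescreening to exclude potent CYP inhibitors (IC50 < 10 µM).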

[7] = AUC in rat at 2 mg/kg, iv; type: ADME, organism-based; parameters: dose 2 mg/kg, route intravenous; details: plasma; summary of the method: as §3
[8] = Half life in rat at 2 mg/kg, iv; type: ADME, organism-based; parameters: dose 2 mg/kg, route intravenous; details: in vivo; summary of the method: as §3
[9] = Clearance in rat at 2 mg/kg, iv; type: ADME, organism-based; parameters: dose 2 mg/kg, route intravenous; details: in vivo; summary of the method: as §3
[10] = Volume of distribution at steady state in rat at 2 mg/kg, iv; type: ADME, organism-based; parameters: dose 2 mg/kg, route intravenous; details: in vivo, read-out: Vdss; summary of the method: as §3
[11] = Cytotoxicity against human PBMC assessed as cell viability at 10 uM by alamar blue assay; type: cell-based; details: read-out: Activity
PBMC = test: Inhibition of LPS-induced TNFalpha production in human PBMC preincubated for 30 mins before LPS challenge measured afterr 6 hrs by ELISA; type: functional, cell-based
Summary of the method: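 PBMCs from healthy donor blood, isolated over ficoll in RPMI containing EDTA and polymyxin, then resuspended in RPMI/10% FBS at 1 × 10^6 cells/mL. Compound preincubated 30 min, then LPS added (25 ng/mL final). Incubated 6 h at 37 °C, 5% CO2; supernatant TNF-α measured by ELISA.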

[12] = molecular target: Tyrosine-protein kinase BTK (Homo sapiens, UniProt Q06187); test: Inhibition of Btk
Summary of the method: (§4)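 In-house kinase selectivity panel of 30 kinases; enzyme inhibition values reported in µM.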

[13] = molecular target: Cyclin-dependent kinase 2 (Homo sapiens, UniProt P24941); test: Inhibition of Cdk2; summary of the method: as §4
[14] = Inhibition of IGFR; summary of the method: as §4
[15] = molecular target: T3, Tyrosine-protein kinase ITK/TSK (Homo sapiens, UniProt Q08881); test: Inhibition of Itk; summary of the method: as §4
T3 sequence (Q08881 whole entry): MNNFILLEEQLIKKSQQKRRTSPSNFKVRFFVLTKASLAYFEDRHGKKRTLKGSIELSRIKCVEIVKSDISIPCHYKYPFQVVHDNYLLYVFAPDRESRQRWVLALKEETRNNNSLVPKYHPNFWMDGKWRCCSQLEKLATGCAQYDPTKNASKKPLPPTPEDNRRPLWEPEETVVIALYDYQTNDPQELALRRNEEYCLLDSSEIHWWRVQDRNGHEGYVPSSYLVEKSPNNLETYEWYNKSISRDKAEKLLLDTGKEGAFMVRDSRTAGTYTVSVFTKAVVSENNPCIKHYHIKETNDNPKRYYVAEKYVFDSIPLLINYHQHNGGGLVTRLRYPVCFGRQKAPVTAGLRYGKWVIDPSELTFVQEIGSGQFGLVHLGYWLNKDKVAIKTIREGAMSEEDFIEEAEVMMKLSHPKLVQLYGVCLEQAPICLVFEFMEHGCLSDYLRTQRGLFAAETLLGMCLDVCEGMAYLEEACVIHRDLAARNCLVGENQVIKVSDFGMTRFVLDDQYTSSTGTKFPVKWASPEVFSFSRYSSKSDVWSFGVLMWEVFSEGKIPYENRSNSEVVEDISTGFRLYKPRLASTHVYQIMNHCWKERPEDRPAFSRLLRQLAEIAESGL

[16] = molecular target: T4, Inhibitor of nuclear factor kappa-B kinase subunit epsilon (Homo sapiens, UniProt Q14164); test: Inhibition of IKKepsilon; summary of the method: as §4
T4 sequence (Q14164 whole entry): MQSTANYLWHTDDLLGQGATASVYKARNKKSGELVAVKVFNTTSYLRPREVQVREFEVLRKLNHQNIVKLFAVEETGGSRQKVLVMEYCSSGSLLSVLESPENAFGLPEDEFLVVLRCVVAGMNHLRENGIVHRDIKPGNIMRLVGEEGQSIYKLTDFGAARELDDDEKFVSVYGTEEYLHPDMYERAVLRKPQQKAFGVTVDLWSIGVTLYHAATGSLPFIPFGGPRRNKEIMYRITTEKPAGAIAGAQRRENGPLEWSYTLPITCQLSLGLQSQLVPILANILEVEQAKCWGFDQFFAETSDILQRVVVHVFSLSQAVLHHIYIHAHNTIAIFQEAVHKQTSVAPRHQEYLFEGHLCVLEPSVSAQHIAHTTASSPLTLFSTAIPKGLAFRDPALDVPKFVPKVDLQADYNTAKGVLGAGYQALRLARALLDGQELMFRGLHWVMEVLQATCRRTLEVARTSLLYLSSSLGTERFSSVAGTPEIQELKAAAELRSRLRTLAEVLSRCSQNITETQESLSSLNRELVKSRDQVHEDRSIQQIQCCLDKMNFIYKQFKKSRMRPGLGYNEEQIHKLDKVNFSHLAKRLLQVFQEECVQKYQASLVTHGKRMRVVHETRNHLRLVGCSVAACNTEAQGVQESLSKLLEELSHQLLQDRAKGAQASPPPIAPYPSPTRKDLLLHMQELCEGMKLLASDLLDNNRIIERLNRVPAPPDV

[17] = molecular target: Serine/threonine-protein kinase PLK1 (Homo sapiens, UniProt P53350); test: Inhibition of Plk1; summary of the method: as §4
[18] = molecular target: Proto-oncogene tyrosine-protein kinase Src (Homo sapiens, UniProt P12931); test: Inhibition of Src; summary of the method: as §4
Chain of Proto-oncogene tyrosine-protein kinase Src (P12931 2-536 limits assumed): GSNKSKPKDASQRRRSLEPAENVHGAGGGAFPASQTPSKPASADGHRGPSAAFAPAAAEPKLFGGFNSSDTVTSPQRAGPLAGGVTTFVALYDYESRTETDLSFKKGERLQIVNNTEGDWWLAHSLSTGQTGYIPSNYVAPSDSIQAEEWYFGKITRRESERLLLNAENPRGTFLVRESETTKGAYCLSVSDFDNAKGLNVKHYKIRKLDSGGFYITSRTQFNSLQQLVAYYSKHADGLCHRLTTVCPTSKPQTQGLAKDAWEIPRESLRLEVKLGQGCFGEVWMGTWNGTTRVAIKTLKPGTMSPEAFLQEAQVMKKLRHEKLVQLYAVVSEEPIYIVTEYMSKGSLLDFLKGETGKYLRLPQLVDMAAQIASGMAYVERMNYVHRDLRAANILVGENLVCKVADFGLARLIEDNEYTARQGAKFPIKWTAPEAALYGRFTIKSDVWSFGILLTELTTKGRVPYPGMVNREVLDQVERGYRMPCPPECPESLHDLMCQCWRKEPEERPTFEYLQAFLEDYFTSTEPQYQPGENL

Chain of Serine/threonine-protein kinase PLK1 (P53350 whole entry): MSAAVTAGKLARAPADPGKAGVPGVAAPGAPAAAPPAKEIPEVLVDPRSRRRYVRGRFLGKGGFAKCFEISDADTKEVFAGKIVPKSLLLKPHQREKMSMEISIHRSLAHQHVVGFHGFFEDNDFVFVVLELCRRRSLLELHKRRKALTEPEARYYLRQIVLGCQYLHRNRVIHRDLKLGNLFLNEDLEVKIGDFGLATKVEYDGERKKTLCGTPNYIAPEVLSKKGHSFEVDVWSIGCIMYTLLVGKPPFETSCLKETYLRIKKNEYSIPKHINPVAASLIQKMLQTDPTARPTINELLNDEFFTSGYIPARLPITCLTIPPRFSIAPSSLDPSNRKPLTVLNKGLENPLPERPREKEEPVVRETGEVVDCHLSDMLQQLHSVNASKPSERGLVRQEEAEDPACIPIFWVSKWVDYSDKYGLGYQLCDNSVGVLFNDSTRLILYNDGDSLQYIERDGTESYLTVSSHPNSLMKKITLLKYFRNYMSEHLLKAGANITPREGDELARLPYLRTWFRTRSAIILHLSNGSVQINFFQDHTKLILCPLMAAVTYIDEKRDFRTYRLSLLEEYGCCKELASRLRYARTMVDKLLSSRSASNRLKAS
Chain of Tyrosine-protein kinase BTK (Q06187 whole entry): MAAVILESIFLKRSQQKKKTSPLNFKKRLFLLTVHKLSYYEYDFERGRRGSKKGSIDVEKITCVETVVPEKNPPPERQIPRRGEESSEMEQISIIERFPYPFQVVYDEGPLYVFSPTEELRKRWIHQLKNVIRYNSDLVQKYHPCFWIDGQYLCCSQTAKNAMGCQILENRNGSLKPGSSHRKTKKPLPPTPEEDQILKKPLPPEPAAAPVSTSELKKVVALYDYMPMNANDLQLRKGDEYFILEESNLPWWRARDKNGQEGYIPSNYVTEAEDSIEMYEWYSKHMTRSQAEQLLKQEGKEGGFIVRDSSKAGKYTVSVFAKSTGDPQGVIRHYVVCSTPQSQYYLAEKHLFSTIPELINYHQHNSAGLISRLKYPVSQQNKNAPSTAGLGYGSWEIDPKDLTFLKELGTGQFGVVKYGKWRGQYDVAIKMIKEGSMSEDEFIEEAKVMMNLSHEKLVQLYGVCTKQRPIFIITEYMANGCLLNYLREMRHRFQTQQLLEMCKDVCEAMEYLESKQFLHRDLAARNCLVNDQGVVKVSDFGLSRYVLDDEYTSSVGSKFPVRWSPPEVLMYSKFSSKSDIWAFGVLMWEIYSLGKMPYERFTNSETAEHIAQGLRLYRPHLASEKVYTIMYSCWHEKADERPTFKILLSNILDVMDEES

| IC50 [1] [µM] | IC50 [2] [µM] | CL (Liver microsomes [3]) [nmol/mg/min] | CL (Liver microsomes [4]) [nmol/mg/min] | CL [5] [nmol/mg/min] | Cmax [6] [nM] | AUC [7] [µM·h] | half-life [8] [h] | clearance [9] [mL/min/kg] | Vd [10] [L/kg] | IC50 [12] [µM] | IC50 [13] [µM] | IC50 [14] [µM] | IC50 [15] [µM] | IC50 [16] [µM] | IC50 [17] [µM] | IC50 [18] [µM] | Structure (SMILES) | viability at 10 µM [11] [%] | IC50 (PBMC) [µM] |
| --- | --- | --- | --- | --- | --- | --- | --- | --- | --- | --- | --- | --- | --- | --- | --- | --- | --- | --- | --- |
| 3.1 | 0.026 | 0.095 | 0.13 | 0.21 | 1600 | 1.6 | 0.6 | 67 | 3.2 |  |  |  |  |  |  |  | CNc1nc2sc(-c3ccc(F)cc3)nc2c2c1ncn2C | 74 |  |
| 8.6 | 0.075 | 0 | 0 | 0 | 600 | 0.59 | 2.6 | 52 | 10.4 |  |  |  |  |  |  |  | Cn1cnc2c(NCCNCCO)nc3sc(-c4ccc(F)cc4)nc3c21 | 0 |  |
| 4.3 | 0.52 | 0.08 | 0.13 | 0.12 |  |  |  |  |  | 14 | 23 | < 50 | 19 | 14 | 12 | < 50 | CNc1nc2c(nc(-c3ccccc3)n2C)c2c1ncn2C |  | 0.44 |
| 1.9 | 0.022 |  |  |  |  |  |  |  |  | 17 | 31 | < 50 | 9.1 | 12 | < 50 | < 50 | CNc1nc2sc(-c3cccc(CNC(C)=O)c3)nc2c2c1ncn2C |  | 0.35 |
